Test results published in ChEMBL document CHEMBL1137560, “Synthesis and monoamine oxidase inhibitory activity of new pyridazine-, pyrimidine- and 1,2,4-triazine-containing tricyclic derivatives” (J Med Chem, 2007).
pIC50: −log10 of the molar value.

Key:
[1] = molecular target: T1, Amine oxidase [flavin-containing] B (Rattus norvegicus, UniProt P19643); test: Inhibition of MAOB in rat brain mitochondria
T1 sequence (P19643 whole entry): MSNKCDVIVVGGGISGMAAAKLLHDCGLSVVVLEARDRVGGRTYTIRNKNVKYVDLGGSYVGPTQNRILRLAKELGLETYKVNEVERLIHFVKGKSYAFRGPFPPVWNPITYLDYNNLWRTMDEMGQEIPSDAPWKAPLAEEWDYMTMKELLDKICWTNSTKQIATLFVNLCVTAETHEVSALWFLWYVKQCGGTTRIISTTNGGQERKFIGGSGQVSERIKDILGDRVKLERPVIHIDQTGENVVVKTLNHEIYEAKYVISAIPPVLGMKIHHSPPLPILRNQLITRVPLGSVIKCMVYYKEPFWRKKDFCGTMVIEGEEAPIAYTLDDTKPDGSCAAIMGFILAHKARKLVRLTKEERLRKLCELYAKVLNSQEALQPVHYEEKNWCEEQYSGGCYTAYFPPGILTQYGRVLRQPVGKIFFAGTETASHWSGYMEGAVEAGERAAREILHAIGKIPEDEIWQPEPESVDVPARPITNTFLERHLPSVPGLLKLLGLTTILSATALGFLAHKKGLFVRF
In short: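 MAO-B measured in rat brain mitochondrial suspension after 5 min preincubation with clorgyline. Incubations at pH 7.40 (isotonic phosphate/KCl) and 37 °C, 5% DMSO cosolvent. Kynuramine 60 µM (its KM); 4-hydroxyquinoline formation read continuously at 314 nm. Highest concentration 100 µM; IC50 derived by hyperbolic equation fit.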

[2] = molecular target: T2, Amine oxidase [flavin-containing] A (Rattus norvegicus, UniProt P21396); test: Inhibition of MAOA in rat brain mitochondria at 10 uM
T2 sequence (P21396 whole entry): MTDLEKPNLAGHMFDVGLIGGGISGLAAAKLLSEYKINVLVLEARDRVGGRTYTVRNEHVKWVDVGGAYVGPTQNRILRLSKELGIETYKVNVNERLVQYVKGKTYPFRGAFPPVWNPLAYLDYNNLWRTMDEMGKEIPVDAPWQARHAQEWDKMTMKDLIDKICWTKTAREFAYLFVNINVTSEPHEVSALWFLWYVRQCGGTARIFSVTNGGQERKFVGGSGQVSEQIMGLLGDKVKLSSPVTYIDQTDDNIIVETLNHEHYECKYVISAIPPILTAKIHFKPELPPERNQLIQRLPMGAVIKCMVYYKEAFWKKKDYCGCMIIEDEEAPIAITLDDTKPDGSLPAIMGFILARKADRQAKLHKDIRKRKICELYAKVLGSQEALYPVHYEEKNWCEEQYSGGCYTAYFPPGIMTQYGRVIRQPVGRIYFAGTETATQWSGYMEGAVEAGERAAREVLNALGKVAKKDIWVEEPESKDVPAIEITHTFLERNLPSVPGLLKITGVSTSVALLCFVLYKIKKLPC

[3] = molecular target: T1, Amine oxidase [flavin-containing] B; test: Inhibition of MAOB in rat brain mitochondria at 10 uM
[4] = molecular target: T2, Amine oxidase [flavin-containing] A; test: Inhibition of MAOA in rat brain mitochondria
In short: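 Rat brain mitochondrial suspension, isotonic Na2HPO4/KH2PO4–KCl buffer, pH 7.40, 37 °C, with 5% DMSO cosolvent. Preincubated 5 min with selegiline to isolate MAO-A. Continuous spectrophotometric assay: 90 µM kynuramine (its KM) oxidized to 4-hydroxyquinoline, followed at 314 nm. Top concentration tested 100 µM; IC50 calculated from a hyperbolic equation.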

[5] = molecular target: T2, Amine oxidase [flavin-containing] A; test: Inhibition of MAOA in rat brain mitochondria at 50 uM
[6] = molecular target: T1, Amine oxidase [flavin-containing] B; test: Inhibition of MAOB in rat brain mitochondria at 50 uM
[7] = molecular target: T1, Amine oxidase [flavin-containing] B; test: Inhibition of MAOB in rat brain mitochondria at 25 uM
In short: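 Rat brain mitochondrial suspension, pre-treated 5 min with clorgyline to isolate MAO-B. Kynuramine substrate at 60 µM (its KM) in isotonic Na2HPO4/KH2PO4/KCl buffer, pH 7.40, 37 °C, with 5% DMSO cosolvent. 4-Hydroxyquinoline formation followed continuously at 314 nm. Percent inhibition taken at the compound's maximum solubility; means ± SEM of three experiments, each run in duplicate.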

[8] = molecular target: T1, Amine oxidase [flavin-containing] B; test: Inhibition of MAOB in rat brain mitochondria at 20 uM
[9] = molecular target: T2, Amine oxidase [flavin-containing] A; test: Inhibition of MAOA in rat brain mitochondria at 1 uM
[10] = molecular target: T1, Amine oxidase [flavin-containing] B; test: Inhibition of MAOB in rat brain mitochondria at 1 uM

Compound: O=C1c2ccccc2-c2nnc(COc3ccccc3)cc21
- pIC50 [1]: 5.60
- inhibition at 10 µM [2]: 0%

Compound: O=C1c2ccccc2-c2nnc(COc3ccc(C(F)(F)F)cc3)cc21
- inhibition at 10 µM [3]: 48%
- inhibition at 10 µM [2]: 0%

Compound: O=C1c2ccccc2-c2nnc(OCc3ccccc3)cc21
- pIC50 [4]: < 4.00
- pIC50 [1]: 4.26

Compound: O=C1c2ccccc2-c2nn(-c3ccccc3)c(=O)cc21
- pIC50 [1]: 4.42
- inhibition at 50 µM [5]: 46%

Compound: Nc1cccc(-c2nnc3c(n2)-c2ccccc2C3=O)c1
- inhibition at 10 µM [3]: 17%
- inhibition at 10 µM [2]: 12%

Compound: c1ccc2c(c1)nnc1c3ccccc3[nH]c21
- pIC50 [4]: 4.53
- inhibition at 50 µM [6]: 29%

Compound: c1ccc2c(c1)CCc1c-2[nH]c2ccccc12
- pIC50 [4]: 4.92
- inhibition at 25 µM [7]: 38%

Compound: O=C1c2ccccc2-c2nc(-c3cccc([N+](=O)[O-])c3)nnc21
- pIC50 [1]: 7.10
- inhibition at 10 µM [2]: 23%

Compound: c1ccc(-c2ncc3c(n2)Cc2ccccc2-3)cc1
- pIC50 [4]: 4.78
- pIC50 [1]: 4.89

Compound: c1ccc(-c2ncc3c(n2)-c2ccccc2C3)cc1
- pIC50 [4]: 4.74
- inhibition at 20 µM [8]: 37%

Compound: O=C1c2ccccc2-c2ncnc(-c3ccccc3)c21
- pIC50 [4]: 4.67
- pIC50 [1]: 4.47

Compound: O=C1c2ccccc2-c2nnc(COc3ccc(F)cc3)cc21
- pIC50 [1]: 5.72
- inhibition at 10 µM [2]: 12%

Compound: O=C(c1ccccc1)c1cnncc1-c1ccc(Cl)cc1
- pIC50 [4]: 4.51
- pIC50 [1]: < 4.00

Compound: Cc1ncc2c(n1)C(=O)c1ccccc1-2
- pIC50 [4]: 4.33
- pIC50 [1]: 5.03

Compound: O=C1c2ccccc2-c2cnc(-c3cccc([N+](=O)[O-])c3)nc21
- inhibition at 1 µM [9]: 5%
- inhibition at 1 µM [10]: 12%

Compound: O=C1c2ccccc2-c2nnc(-c3cccc([N+](=O)[O-])c3)nc21
- pIC50 [1]: 6.04
- inhibition at 10 µM [2]: 3%

Compound: O=C1c2ccccc2-c2nc(-c3ccccc3)nnc21
- pIC50 [1]: 5.20
- inhibition at 10 µM [2]: 21%
